Experimental data taken from ChEMBL document CHEMBL3351380, “Antioxidant and antimicrobial studies on fused-ring pyrazolones and isoxazolones” (Bioorg Med Chem, 2014).
≈ marks a conversion by molar mass, not a printed value. Calls of active or inactive are those of the source. The rule behind the calls is not given here.

Legend:
[1] = test system: Candida albicans; assay: Antifungal activity against Candida albicans assessed as zone of inhibition at 100 ug/ml by agar well diffusion method; format: functional; details: for zone of inhibition at 100 µg/mL: read-out: IZ
Procedure, shortened: (§1)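 For the agar well diffusion screen, samples at 100 µg/mL were made from a stock of 10 mg in 1 mL EtOH diluted 1:1 (v/v) with Mueller-Hinton medium. The zone of inhibition was scored as 5–10 mm poor, 10–15 moderate, 15–20 good and 20–25 very good. Gentamycin and nystatin were the reference drugs. Strains were confirmed at the University of Botswana microbiology laboratory.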

[2] = test system: Staphylococcus aureus; assay: Antimicrobial activity against Staphylococcus aureus ATCC 25923 by agar well diffusion method; format: functional
[3] = test system: Escherichia coli; assay: Antimicrobial activity against Escherichia coli ATCC 8739 by agar well diffusion method; format: functional
[4] = test system: Pseudomonas aeruginosa; assay: Antimicrobial activity against Pseudomonas aeruginosa NCIMB 8295 by agar well diffusion method; format: functional
[5] = test system: Bacillus subtilis; assay: Antimicrobial activity against Bacillus subtilis NCIB 3610 by agar well diffusion method; format: functional; details: subsp. subtilis str. NCIB 3610
[6] = test system: Candida albicans; assay: Antifungal activity against Candida albicans by agar well diffusion method; format: functional
[7] = Antioxidant activity assessed as DPPH radical scavenging activity after 30 mins by spectrophotometry; format: physicochemical
Procedure, shortened: (§2)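 DPPH (0.51 mM in methanol) was mixed 1:1 by volume with the compound at several concentrations (100, 50, 25 … µg/mL range). Absorbance was read against a control, and % inhibition = (A0−As)/A0 ×100. Readings were taken at 30 min and 3 h, with ascorbic acid as the reference. Triplicate measurements.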

[8] = Antioxidant activity assessed as DPPH radical scavenging activity after 3 hrs by spectrophotometry; format: physicochemical; procedure, shortened: as §2
[9] = Antioxidant activity assessed as DPPH radical scavenging activity at 10 ug/ml after 3 hrs by spectrophotometry; format: physicochemical
[10] = Metal chelating activity of the compound assessed as formation of iron complex after 20 mins by spectrophotometry; format: physicochemical
Procedure, shortened: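 Fe2+ chelation was measured by disruption of the o-phenanthroline–Fe2+ complex. O-phenanthroline (0.05% in methanol) and FeCl2 (0.1%) were mixed with the sample at various concentrations and held at room temperature for 20 min, then read at 510 nm. EDTA was the standard chelator. % chelation = (Acontrol−Asample)/Acontrol ×100, and IC50 came from plots of % chelation versus concentration. Triplicates.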

[11] = test system: Staphylococcus aureus; assay: Antimicrobial activity against Staphylococcus aureus ATCC 25923 assessed as zone of inhibition at 100 ug/ml by agar well diffusion method; format: functional; details: for zone of inhibition at 100 µg/mL: read-out: IZ; procedure, shortened: as §1
[12] = test system: Escherichia coli; assay: Antimicrobial activity against Escherichia coli ATCC 8739 assessed as zone of inhibition at 100 ug/ml by agar well diffusion method; format: functional; procedure, shortened: as §1
[13] = test system: Pseudomonas aeruginosa; assay: Antimicrobial activity against Pseudomonas aeruginosa NCIMB 8295 assessed as zone of inhibition at 100 ug/ml by agar well diffusion method; format: functional; procedure, shortened: as §1
[14] = test system: Bacillus subtilis; assay: Antimicrobial activity against Bacillus subtilis NCIB 3610 assessed as zone of inhibition at 100 ug/ml by agar well diffusion method; format: functional; details: for Activity: subsp. subtilis str. NCIB 3610; procedure, shortened: as §1

| MIC [2] | MIC [3] | MIC [4] | MIC [5] | MIC [6] | IC50 [7] [µg/mL] | IC50 [8] [µg/mL] | inhibition (INH) [9] [%] | IC50 [10] [µg/mL] | SMILES | zone of inhibition at 100 µg/mL [1] [mm] | zone of inhibition at 100 µg/mL [11] [mm] | Activity [12] | Activity [13] | Activity [14] | Activity [1] | Activity [11] | zone of inhibition at 100 µg/mL ([14]; subsp. subtilis str. NCIB 3610, read-out: IZ) [mm] | zone of inhibition at 100 µg/mL ([12]; read-out: IZ) [mm] | zone of inhibition at 100 µg/mL ([13]; read-out: IZ) [mm] |
| --- | --- | --- | --- | --- | --- | --- | --- | --- | --- | --- | --- | --- | --- | --- | --- | --- | --- | --- | --- |
| 2.5 µg/mL (≈ 7.16 µM) | inactive | inactive | inactive | 2.5 µg/mL (≈ 7.16 µM) | 55.88 (≈ 160 µM) | 30.23 (≈ 86.5 µM) | > 40 | 80.91 (≈ 232 µM) | O=C1NN=C2C=C(c3ccc(O)cc3)CC(c3cccc([N+](=O)[O-])c3)C12 (configuration not stated) | 11 | 11 | inactive | inactive | inactive | – | – | – | – | – |
| inactive | inactive | inactive | 2.5 µg/mL (≈ 6.88 µM) | inactive | 86.74 (≈ 239 µM) | 38.38 (≈ 106 µM) | – | 85.58 (≈ 236 µM) | COc1ccc(C2=CC3=NNC(=O)C3C(c3cccc([N+](=O)[O-])c3)C2)cc1 (configuration not stated) | – | – | inactive | inactive | – | inactive | inactive | 11 | – | – |
| inactive | inactive | inactive | inactive | inactive | 275 (≈ 697 µM) | 140.02 (≈ 355 µM) | – | 746.04 (≈ 1890 µM) | COc1ccc(C2=CC3=NOC(=O)C3C(c3cccc([N+](=O)[O-])c3)C2)c(OC)c1 (configuration not stated) | – | – | inactive | inactive | inactive | inactive | inactive | – | – | – |
| 2.5 µg/mL (≈ 7.14 µM) | 2.5 µg/mL (≈ 7.14 µM) | inactive | inactive | 2.5 µg/mL (≈ 7.14 µM) | 202.15 (≈ 577 µM) | 118.69 (≈ 339 µM) | – | 360.98 (≈ 1030 µM) | O=C1ON=C2C=C(c3ccc(O)cc3)CC(c3cccc([N+](=O)[O-])c3)C12 (configuration not stated) | 10 | 10 | – | inactive | inactive | – | – | – | 10 | – |
| inactive | inactive | inactive | inactive | inactive | 196.5 (≈ 497 µM) | 98.53 (≈ 249 µM) | – | 1028 (≈ 2600 µM) | CCOC(=O)C1C(=O)C=C(c2ccc(OC)cc2)CC1c1cccc([N+](=O)[O-])c1 (configuration not stated) | – | – | inactive | inactive | inactive | inactive | inactive | – | – | – |
| inactive | inactive | inactive | inactive | 2.5 µg/mL (≈ 6.05 µM) | 305.01 (≈ 738 µM) | 218.75 (≈ 529 µM) | – | 816.48 (≈ 1980 µM) | O=C1ON=C2C=C(c3ccc(Br)cc3)CC(c3cccc([N+](=O)[O-])c3)C12 (configuration not stated) | 9 | – | inactive | inactive | inactive | – | inactive | – | – | – |
| inactive | inactive | 2.5 µg/mL (≈ 7.48 µM) | inactive | 2.5 µg/mL (≈ 7.48 µM) | 312.28 (≈ 934 µM) | 215.71 (≈ 645 µM) | – | 750.45 (≈ 2240 µM) | O=C1ON=C2C=C(c3ccccc3)CC(c3cccc([N+](=O)[O-])c3)C12 (configuration not stated) | 10 | – | inactive | – | inactive | – | inactive | – | – | 11 |
